Assays:
human TLR5 = human TLR5 (Homo sapiens, UniProt O60602); assay: SEAP reporter gene detection assay in HEK-Blue TLR5 cells; format: cell-based; conditions: 0 to 20 μM, 24 hours
In short: (§1)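 HEK 293 cells stably carrying the human TLR and a SEAP reporter, 4 × 10^4/well, grown 24 h. Then 24 h in Opti-MEM/0.5% FBS with test compound. Positive controls: poly(I:C) 0–10.9 μg/ml (TLR3), LPS 0–36.5 ng/ml (TLR4), FLA-BS 0–10 μg/ml (TLR5), R848 0–6 μg/ml (TLR7, TLR8). Supernatant heated 30 min at 65°C, then CSPD substrate added; luminescence read after 20 min.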

human TLR3 = molecular target: T1, human TLR3 (Homo sapiens, UniProt O15455); assay: SEAP reporter gene detection assay in HEK-Blue TLR3 cells; format: cell-based; conditions: 0 to 20 μM, 24 hours
T1 sequence (O15455 24-904): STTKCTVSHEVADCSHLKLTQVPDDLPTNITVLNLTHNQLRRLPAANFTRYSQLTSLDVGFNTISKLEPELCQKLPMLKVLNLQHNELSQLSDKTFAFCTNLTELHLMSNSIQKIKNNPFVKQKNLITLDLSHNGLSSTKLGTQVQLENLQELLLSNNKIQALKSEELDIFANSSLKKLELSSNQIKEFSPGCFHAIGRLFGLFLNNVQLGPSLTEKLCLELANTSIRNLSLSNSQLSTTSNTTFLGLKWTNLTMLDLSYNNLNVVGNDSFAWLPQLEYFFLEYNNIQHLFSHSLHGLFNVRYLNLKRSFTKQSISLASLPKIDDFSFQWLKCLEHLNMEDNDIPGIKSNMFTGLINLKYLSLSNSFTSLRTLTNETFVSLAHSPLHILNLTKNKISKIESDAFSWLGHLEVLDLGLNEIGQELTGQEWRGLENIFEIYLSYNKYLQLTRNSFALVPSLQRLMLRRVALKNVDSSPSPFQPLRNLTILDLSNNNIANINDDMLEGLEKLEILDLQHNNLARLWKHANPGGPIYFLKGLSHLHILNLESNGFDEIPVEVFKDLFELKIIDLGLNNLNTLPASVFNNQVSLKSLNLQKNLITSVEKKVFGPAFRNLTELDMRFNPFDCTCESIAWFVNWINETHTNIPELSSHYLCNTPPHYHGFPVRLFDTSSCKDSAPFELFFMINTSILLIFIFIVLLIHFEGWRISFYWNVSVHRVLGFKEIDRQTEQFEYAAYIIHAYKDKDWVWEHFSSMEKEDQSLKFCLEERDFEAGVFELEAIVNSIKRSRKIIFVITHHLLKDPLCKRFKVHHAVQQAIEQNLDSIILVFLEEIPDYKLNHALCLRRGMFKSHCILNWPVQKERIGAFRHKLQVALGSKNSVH
In short: as §1

TLR1 = molecular target: T2, TLR1 (Homo sapiens, UniProt Q15399); assay: Microscale thermophoresis; format: binding
T2 sequence (Q15399 25-580 limits assumed): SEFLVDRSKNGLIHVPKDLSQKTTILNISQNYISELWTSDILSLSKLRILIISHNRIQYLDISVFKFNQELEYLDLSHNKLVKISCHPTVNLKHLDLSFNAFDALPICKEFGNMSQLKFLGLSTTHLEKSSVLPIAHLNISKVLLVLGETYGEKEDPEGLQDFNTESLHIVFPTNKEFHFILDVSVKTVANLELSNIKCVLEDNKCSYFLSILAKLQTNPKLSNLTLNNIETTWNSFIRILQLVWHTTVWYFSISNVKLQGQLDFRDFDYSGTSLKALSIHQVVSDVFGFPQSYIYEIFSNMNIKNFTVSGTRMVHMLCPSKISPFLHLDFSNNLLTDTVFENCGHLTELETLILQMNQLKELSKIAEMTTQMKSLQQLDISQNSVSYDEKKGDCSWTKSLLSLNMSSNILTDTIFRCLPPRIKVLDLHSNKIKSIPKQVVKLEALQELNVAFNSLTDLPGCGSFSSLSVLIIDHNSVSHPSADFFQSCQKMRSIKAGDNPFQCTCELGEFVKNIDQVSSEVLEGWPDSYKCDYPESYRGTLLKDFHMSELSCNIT
In short: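 Human TLR1 expressed in baculovirus-infected High Five insect cells and purified on protein A Sepharose. Labelled with NT-647 and held at 10 nM. Test compound varied 0.31 nM–10 μM. Buffer: 50 mM Tris-HCl pH 7.6, 150 mM NaCl, 10 mM MgCl2, 0.05% Tween 20, in glass capillaries. Apparent Kd fitted from thermophoresis.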

[1] = test system: primary rat macrophage cells; assay: Primary peritoneal macrophage NO activation assay; format: cell-based; conditions: 24 hours
In short: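 Peritoneal cells from Sprague-Dawley rats collected by HBSS lavage, then red cells lysed. Seeded at 40,000/well in Iscove's medium with 10% FBS; adhered 2 h; non-adherent cells washed off; cultured overnight. Serum-free Iscove's then given with test compound, or 66 nM Pam3CSK4, for 24 h. Supernatant nitrite measured by diaminonaphthalene fluorescence.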

human TLR2 = human TLR2 (Homo sapiens, UniProt O60603+Q15399); assay: SEAP reporter gene detection assay in HEK-Blue hTLR2 cells; format: cell-based
In short: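 HEK-Blue hTLR2 cells (SEAP reporter), 4 × 10^4/well, grown 24 h. Then 24 h in Opti-MEM/0.5% FBS with compounds at 0–50 μM or 0–100 μM. Pam3CSK4 (0–66 nM) used as reference agonist. Supernatant heat-treated 30 min at 65°C, cooled, mixed with SEAP buffer and CSPD substrate; luminescence read after 20 min.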

NF-κB = assay: U937 NF-κB–GFP reporter assay; format: cell-based, human; conditions: U937 cells
TNF-α = TNF-α ELISA in Raw 264.7 cells; format: cell-based; conditions: Mus musculus, RAW264.7, 24 h, read-out: EC50, TNF-α production
In short: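 RAW 264.7 cells, 1 × 10^6/well in six-well plates, grown 24 h. Medium refreshed (RPMI 1640). Treated 24 h with test compound; 66 nM Pam3CSK4 as positive control. Supernatants frozen at −80°C. TNF-α quantified by sandwich ELISA against recombinant cytokine standards, each sample in triplicate.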

HEK-Blue hTLR2 cells = assay: QUANTI-Blue SEAP assay with anti-hTLR antibodies; format: cell-based, human; conditions: 60 nM, 24 hours
In short: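 HEK-Blue hTLR2 cells, 4 × 10^4/well, grown 24 h. Then 24 h in Opti-MEM/0.5% FBS containing 60 nM test compound, 0.66 nM Pam3CSK4 or 0.77 nM Pam2CSK4. Anti-hTLR1 IgG, anti-hTLR2 IgA or anti-hTLR6 IgA added at 0–10 μg/ml. Supernatant incubated with QUANTI-Blue 1 h at 37°C; A655 read.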

human TLR2, sequence (O60603 21-784): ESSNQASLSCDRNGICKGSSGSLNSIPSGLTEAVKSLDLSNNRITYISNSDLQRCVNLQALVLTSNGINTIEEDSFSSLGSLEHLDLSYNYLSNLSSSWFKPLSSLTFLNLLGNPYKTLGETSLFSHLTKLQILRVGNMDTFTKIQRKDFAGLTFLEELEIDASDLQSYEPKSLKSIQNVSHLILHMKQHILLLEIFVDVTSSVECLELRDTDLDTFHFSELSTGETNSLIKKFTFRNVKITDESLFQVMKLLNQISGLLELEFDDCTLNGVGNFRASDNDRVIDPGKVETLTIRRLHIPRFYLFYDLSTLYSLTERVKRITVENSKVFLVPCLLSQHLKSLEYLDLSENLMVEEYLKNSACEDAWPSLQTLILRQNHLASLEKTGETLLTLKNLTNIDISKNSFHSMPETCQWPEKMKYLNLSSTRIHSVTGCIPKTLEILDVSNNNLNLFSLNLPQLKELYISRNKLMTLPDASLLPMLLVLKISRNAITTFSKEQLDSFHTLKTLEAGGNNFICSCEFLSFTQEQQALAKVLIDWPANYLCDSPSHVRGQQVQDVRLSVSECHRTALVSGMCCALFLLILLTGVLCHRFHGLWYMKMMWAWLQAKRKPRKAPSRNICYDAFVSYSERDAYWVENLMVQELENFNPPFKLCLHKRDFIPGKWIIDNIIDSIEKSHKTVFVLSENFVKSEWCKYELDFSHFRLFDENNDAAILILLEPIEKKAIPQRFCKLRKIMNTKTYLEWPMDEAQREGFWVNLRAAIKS
human TLR2, sequence (Q15399 25-786): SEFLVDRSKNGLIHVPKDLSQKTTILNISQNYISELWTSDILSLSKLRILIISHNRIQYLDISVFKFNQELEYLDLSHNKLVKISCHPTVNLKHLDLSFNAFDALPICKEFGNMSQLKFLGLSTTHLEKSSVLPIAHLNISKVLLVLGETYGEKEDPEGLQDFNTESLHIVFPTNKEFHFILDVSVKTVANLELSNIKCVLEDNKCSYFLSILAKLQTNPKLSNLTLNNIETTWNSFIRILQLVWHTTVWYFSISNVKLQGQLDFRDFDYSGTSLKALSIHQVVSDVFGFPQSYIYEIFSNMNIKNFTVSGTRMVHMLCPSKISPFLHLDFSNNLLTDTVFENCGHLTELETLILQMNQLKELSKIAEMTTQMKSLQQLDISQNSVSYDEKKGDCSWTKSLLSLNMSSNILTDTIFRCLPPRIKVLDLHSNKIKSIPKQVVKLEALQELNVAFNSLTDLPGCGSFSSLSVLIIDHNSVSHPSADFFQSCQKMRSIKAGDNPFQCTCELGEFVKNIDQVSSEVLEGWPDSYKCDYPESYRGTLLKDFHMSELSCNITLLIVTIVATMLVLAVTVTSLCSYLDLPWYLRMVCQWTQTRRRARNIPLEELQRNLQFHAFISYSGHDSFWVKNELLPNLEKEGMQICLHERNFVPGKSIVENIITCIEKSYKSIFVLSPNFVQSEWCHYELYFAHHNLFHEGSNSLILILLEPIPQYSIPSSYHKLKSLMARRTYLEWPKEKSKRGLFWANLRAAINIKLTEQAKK
human TLR5, sequence (O60602 21-858): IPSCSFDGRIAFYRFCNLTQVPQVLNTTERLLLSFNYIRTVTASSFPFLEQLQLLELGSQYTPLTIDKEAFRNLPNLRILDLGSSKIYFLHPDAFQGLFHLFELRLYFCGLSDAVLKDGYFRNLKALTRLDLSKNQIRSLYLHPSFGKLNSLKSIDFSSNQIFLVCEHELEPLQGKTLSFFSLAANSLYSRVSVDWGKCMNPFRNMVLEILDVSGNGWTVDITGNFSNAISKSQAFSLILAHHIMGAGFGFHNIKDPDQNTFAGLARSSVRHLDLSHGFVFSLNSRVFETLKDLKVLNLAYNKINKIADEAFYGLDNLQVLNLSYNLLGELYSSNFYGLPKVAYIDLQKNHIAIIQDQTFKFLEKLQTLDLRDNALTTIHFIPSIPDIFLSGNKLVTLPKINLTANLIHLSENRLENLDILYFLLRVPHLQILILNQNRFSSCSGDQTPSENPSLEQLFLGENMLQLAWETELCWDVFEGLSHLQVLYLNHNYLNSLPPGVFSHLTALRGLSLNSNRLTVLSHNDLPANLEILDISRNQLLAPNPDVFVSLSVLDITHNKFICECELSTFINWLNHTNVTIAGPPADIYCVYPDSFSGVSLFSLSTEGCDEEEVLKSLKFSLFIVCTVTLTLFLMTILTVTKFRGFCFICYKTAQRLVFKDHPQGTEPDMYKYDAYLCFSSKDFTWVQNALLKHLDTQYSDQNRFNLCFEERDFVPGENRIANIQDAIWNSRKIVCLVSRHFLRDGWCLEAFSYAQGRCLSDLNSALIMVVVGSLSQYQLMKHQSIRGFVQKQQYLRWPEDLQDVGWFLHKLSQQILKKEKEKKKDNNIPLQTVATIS

- activation of SEAP signaling, TLR5 (human TLR5): not in other TLR-overexpressing cells
- activation of SEAP signaling, TLR3 (human TLR3): not in other TLR-overexpressing cells
- Kd (TLR1): 229 ± 66 nM
- EC50 (human TLR2): 52.9 ± 6.2 nM
- activation of SEAP signaling, hTLR2 (human TLR2; 0 to 20 μM, 24 hours): strongly activate
- increase in potency relative to GA (factor) (human TLR2; replacement of –NO2 at R3): 50
- EC50 (TNF-α): 60.5 ± 17 nM
Structure (SMILES): CNc1ccc([N+](=O)[O-])cc1-n1cnc(-c2ccc(C(F)(F)F)cc2)c1 [CU-T12-9, N-methyl-4-nitro-2-(4-(4-(trifluoromethyl)phenyl)-1H-imidazol-1-yl)aniline]
- NO production [1]: efficiently triggered NO production
- NF-κB activation (NF-κB; 5 μM, 24 hours): comparable activation to 66 nM (100 ng/ml) Pam3CSK4
- NF-κB activation (NF-κB; 20 μM (GA even up to 100 μM)): excellent NF-κB activation
- activation of QUANTI-Blue SEAP signaling (HEK-Blue hTLR2 cells): strongly activates
